In ChEMBL document CHEMBL3407395, “Synthesis, characterization, and optimization for in vivo delivery of a nonselective isopeptidase inhibitor as new antineoplastic agent” (J Med Chem, 2015):
Activity calls are given as the source filed them. The calls are words filed in the database; no cut-off is given here.

Legend:
[1] = Cytotoxicity against human U87MG cells after 48 hrs by resazurin assay; format: functional, cell-based, U-87MG ATCC; details: U-87 MG
Summary of the method: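 U87MG glioblastoma cells treated with compounds; viability read by resazurin 48 h after treatment. IC50 from triplicate experiments, reported as mean and s.d.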

T98G [2] = test: Induction of apoptosis in human T98G cells assessed as caspase activation at 0.6 to 10 uM after 24 hrs by rhodamine-based fluorescence assay; format: functional, cell-based
Summary of the method: (§1)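 U87MG or T98G cells exposed 24 h to the listed concentrations. Caspase activity was read as relative fluorescence units from the rhodamine 110 bis-(N-Z-L-aspartyl-L-glutamyl-L-valyl-aspartic acid amide) fluorogenic substrate.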

U-87 MG [3] = test: Induction of apoptosis in human U87MG cells assessed as caspase activation at 0.6 to 10 uM after 24 hrs by rhodamine-based fluorescence assay; format: functional, cell-based; details: U-87MG ATCC; summary of the method: as §1
U-87MG ATCC = test: Induction of cell death in human U87MG cells at 4.2 to 18.4 uM after 24 hrs by trypan blue assay in presence of zVAD-fmk; format: functional, cell-based
U-87 MG [4] = test: Induction of necrosis in human U87MG cells at 0.6 to 10 uM after 24 hrs by trypan blue assay; format: functional, cell-based; details: U-87MG ATCC
Summary of the method: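 U87MG cells treated 24 h at the indicated concentrations. Death scored as percent trypan blue-positive cells. Caspase activity measured in parallel with a rhodamine 110 bis-(N-Z-DEVD amide) fluorogenic substrate and read in relative fluorescence units.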

T98G [5] = test: Induction of necrosis in human T98G cells at 0.6 to 10 uM after 24 hrs by trypan blue assay; format: functional, cell-based
Summary of the method: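 T98G cells exposed 24 h to the listed concentrations. Cell death was scored as percent of trypan blue-positive cells.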

A549 [6] = test: Induction of cell death in human A549 cells assessed as stabilization of p53 at 0.025 to 0.5 uM after 24 hrs by immunoblot assay; format: functional, cell-based
A549 [7] = test: Induction of cell death in human A549 cells assessed as accumulation of Noxa at 0.025 to 0.1 uM after 24 hrs by immunoblot assay; format: functional, cell-based
A549 [8] = test: Induction of cell death in human A549 cells assessed as accumulation of poly-ubiquitinated proteins at 0.025 to 0.5 uM after 24 hrs by immunoblot assay; format: functional, cell-based
[9] = molecular target: T1, Ubl carboxyl-terminal hydrolase 18 (Homo sapiens) (UniProt Q9UMW8); test: Inhibition of USP18 (unknown origin) expressed in human A549 cells coexpressing ISG15-GFP assessed as reduction in free GFP at 25 to 100 nM after 24 hrs by immunoblot assay
T1 sequence (whole entry): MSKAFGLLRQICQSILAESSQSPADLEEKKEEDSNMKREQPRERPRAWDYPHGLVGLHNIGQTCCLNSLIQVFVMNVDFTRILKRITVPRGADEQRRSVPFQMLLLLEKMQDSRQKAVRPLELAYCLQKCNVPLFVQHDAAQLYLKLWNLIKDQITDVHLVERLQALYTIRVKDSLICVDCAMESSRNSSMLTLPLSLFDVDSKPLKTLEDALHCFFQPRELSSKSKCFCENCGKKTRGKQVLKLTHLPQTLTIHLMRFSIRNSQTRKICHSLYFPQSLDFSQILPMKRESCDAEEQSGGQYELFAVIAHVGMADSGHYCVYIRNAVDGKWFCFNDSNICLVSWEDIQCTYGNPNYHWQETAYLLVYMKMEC

[10] = molecular target: T2, Ubiquitin carboxyl-terminal hydrolase 2 (Homo sapiens, UniProt O75604); test: Inhibition of USP2 catalytic domain (unknown origin) expressed in bacteria using Ub-AMC as substrate preincubated for 30 mins before substrate addition measured after 60 mins by fluorescence assay
T2 sequence (O75604 whole entry): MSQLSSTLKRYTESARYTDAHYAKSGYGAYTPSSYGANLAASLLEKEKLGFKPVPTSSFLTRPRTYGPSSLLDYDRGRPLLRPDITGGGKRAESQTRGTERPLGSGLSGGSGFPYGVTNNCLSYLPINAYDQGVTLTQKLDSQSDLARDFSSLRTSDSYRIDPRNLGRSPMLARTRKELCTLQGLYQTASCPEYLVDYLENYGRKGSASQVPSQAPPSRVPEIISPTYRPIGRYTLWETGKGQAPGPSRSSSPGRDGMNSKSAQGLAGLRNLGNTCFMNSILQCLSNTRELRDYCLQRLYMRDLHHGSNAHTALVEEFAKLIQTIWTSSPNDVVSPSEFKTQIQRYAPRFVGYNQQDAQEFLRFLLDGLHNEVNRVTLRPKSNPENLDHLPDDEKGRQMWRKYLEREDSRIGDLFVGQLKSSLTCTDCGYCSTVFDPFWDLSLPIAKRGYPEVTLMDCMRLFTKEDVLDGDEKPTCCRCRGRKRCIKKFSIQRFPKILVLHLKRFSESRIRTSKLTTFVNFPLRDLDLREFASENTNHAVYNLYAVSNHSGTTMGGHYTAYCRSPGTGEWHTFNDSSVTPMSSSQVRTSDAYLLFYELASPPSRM
Summary of the method: (§2)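 Purified isopeptidase activity was measured with ubiquitin-AMC as fluorogenic substrate; IC50 was derived from inhibition.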

[11] = molecular target: T1, Ubl carboxyl-terminal hydrolase 18 (Homo sapiens); test: Inhibition of USP18 (unknown origin) expressed in human A549 cells coexpressing ISG15-GFP assessed as reduction in free GFP at 1 to 5 uM after 24 hrs by immunoblot assay; format: cell-based
[12] = molecular target: T3, Ubiquitin carboxyl-terminal hydrolase isozyme L5 (Homo sapiens, UniProt Q9Y5K5); test: Inhibition of GST-tagged UCHL5 (unknown origin) using Ub-AMC as substrate preincubated for 30 mins before substrate addition measured after 60 mins by fluorescence assay; summary of the method: as §2
T3 sequence (Q9Y5K5 whole entry): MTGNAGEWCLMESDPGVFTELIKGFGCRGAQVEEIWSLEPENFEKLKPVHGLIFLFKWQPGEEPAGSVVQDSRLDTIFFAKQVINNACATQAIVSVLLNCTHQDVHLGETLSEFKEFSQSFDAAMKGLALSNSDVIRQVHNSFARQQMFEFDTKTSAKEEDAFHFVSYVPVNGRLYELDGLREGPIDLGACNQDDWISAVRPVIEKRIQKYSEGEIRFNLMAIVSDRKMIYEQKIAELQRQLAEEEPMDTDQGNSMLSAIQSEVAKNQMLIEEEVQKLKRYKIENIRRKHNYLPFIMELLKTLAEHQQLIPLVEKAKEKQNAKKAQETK

[13] = molecular target: Ubiquitin carboxyl-terminal hydrolase isozyme L1 (Homo sapiens) (UniProt P09936); test: Inhibition of GST-tagged recombinant full-length UCHL1 (unknown origin) expressed in bacteria using Ub-AMC as substrate preincubated for 30 mins before substrate addition measured after 60 mins by fluorescence assay; summary of the method: as §2
Ubiquitin carboxyl-terminal hydrolase isozyme L1 (Homo sapiens), sequence (P09936 whole entry, looked up): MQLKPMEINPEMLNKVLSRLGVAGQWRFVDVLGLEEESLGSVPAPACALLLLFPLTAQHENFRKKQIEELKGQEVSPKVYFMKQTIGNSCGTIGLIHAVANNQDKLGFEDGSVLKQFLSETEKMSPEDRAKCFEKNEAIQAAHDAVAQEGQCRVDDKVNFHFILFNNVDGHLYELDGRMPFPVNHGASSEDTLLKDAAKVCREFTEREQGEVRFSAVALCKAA

A549 [14] = test: Induction of cell death in human A549 cells assessed as accumulation of poly-ubiquitinated proteins at 1 to 5 uM after 24 hrs by immunoblot assay; format: functional, cell-based
[15] = molecular target: T4, Ubl carboxyl-terminal hydrolase 18 (Homo sapiens, UniProt Q9UMW8); test: Inhibition of recombinant human USP18 (16 to 372 aa) expressed in Sf9 cells using ISG15-AMC as substrate preincubated for 30 mins before substrate addition measured after 60 mins by fluorescence assay
T4 sequence (Q9UMW8 whole entry): T1 sequence (whole entry)

A549 [16] = test: Induction of cell death in human A549 cells assessed as stabilization of p53 at 1 to 5 uM after 24 hrs by immunoblot assay; format: functional, cell-based

Row | SMILES | IC50 [1] [nM] | also measured
1 | O=C1/C(=C/c2cccc([N+](=O)[O-])c2)CS(=O)(=O)C/C1=C\c1cccc([N+](=O)[O-])c1 | 760 | 
2 | COc1ccc(/C=C2\CS(=O)(=O)C/C(=C\c3ccc(OC)c([N+](=O)[O-])c3)C2=O)cc1[N+](=O)[O-] | 1140 | 
3 | CCOC(=O)C1C/C(=C\c2ccc([N+](=O)[O-])cc2)C(=O)/C(=C/c2ccc([N+](=O)[O-])cc2)C1 (stereo not drawn) | 2470 | 
4 | Cc1ccc(/C=C2\CS(=O)(=O)C/C(=C\c3ccc(C)cc3)C2=O)cc1 | 4740 | Activity (T98G [2]): Active; Activity (U-87 MG [3]): Active; Activity (U-87MG ATCC): Active; Activity (U-87 MG [4]): Active; Activity (T98G [5]): Active
5 | O=C1/C(=C/c2ccc([N+](=O)[O-])cc2)CNC/C1=C\c1ccc([N+](=O)[O-])cc1 | 7150 | 
6 | O=C1/C(=C/c2ccc(Oc3ccccc3)cc2)CS(=O)(=O)C/C1=C\c1ccc(Oc2ccccc2)cc1 | 2940 | 
7 | O=C1/C(=C/c2ccc([N+](=O)[O-])cc2)C[S+]([O-])C/C1=C\c1ccc([N+](=O)[O-])cc1 (stereo not drawn) | 1790 | Activity (U-87 MG [4]): Active
8 | O=C1/C(=C/c2ccc([N+](=O)[O-])cc2)CSC/C1=C\c1ccc([N+](=O)[O-])cc1 | 11600 | 
9 | COc1ccc(/C=C2\CS(=O)(=O)C/C(=C\c3ccc([N+](=O)[O-])cc3)C2=O)cc1 | 2090 | 
10 | COc1ccc(/C=C2\CS(=O)(=O)C/C(=C\c3ccc(OC)cc3)C2=O)cc1 | 3570 | 
11 | CC(C)C[C@H](NC(=O)[C@H](Cc1ccccc1)NC(=O)c1cnccn1)B(O)O |  | Activity (A549 [6]): Active; Activity (A549 [7]): Active; Activity (A549 [8]): Active; inhibition [9]: inactive
12 | O=C1/C(=C/c2ccc(O)cc2)CS(=O)(=O)C/C1=C\c1ccc([N+](=O)[O-])cc1 | 2170 | 
13 | O=C1/C(=C/c2ccc([N+](=O)[O-])cc2)CC2(C/C1=C\c1ccc([N+](=O)[O-])cc1)OCCO2 | 15300 | 
14 | N#Cc1ccc(/C=C2\CS(=O)(=O)C/C(=C\c3ccc(C#N)cc3)C2=O)cc1 | 1350 | 
15 | Cc1ccc(/C=C2\CS(=O)(=O)C/C(=C\c3ccc([N+](=O)[O-])cc3)C2=O)cc1 | 1390 | 
16 | O=C1/C(=C/c2ccccc2)CS(=O)(=O)C/C1=C\c1ccccc1 | 5110 | 
17 | O=C1/C(=C/c2ccc(F)cc2)CS(=O)(=O)C/C1=C\c1ccc(F)cc1 | 2210 | 
18 | O=C1/C(=C/c2ccc([N+](=O)[O-])cc2)CCC/C1=C\c1ccc([N+](=O)[O-])cc1 | 27500 | 
19 | O=C1/C(=C/c2ccc([N+](=O)[O-])cc2)COC/C1=C\c1ccc([N+](=O)[O-])cc1 | 50100 | 
20 | O=C1/C(=C/c2ccc(O)cc2)CS(=O)(=O)C/C1=C\c1ccc(O)cc1 | 6730 | 
21 | O=C1/C(=C/c2ccc([N+](=O)[O-])cc2)CS(=O)(=O)C/C1=C\c1ccc([N+](=O)[O-])cc1 | 770 | IC50 [10]: 32.6 µM; inhibition [11]: Active; IC50 [12]: 13.6 µM; Activity (U-87 MG [4]): Active; inhibition [13]: inactive; Activity (A549 [14]): Active; IC50 [15]: 33.2 µM; Activity (A549 [16]): Active
